What was measured:
[1] = Drug metabolism in rat liver microsomes assessed as cytochrome P450-mediated 4-hydroxy-3-(3-oxo-1-phenyl-1-butenyl)-2H-1-benzopyran-2-one metabolite formation measured for 10 mins by LC-UV analysis; type: ADME
Outline: (§1)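 Time course with (S)-warfarin in uninduced rat liver microsomes (cytochrome P-450 1.0 nmol/mg protein; protein 2 mg/mL) at 37 °C and pH 7.4. NADPH-supported TES–MgCl2 incubation, with products quantified by LC. Single determination from a pool of five rats.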

[2] = Drug metabolism in PCN-induced rat liver microsomes assessed as cytochrome P450-mediated 4-hydroxy-3-(3-oxo-1-phenyl-1-butenyl)-2H-1-benzopyran-2-one metabolite formation at 0.15 mmol measured per nmol of CYP450 by LC-UV analysis
[3] = Drug metabolism in rat liver microsomes assessed as cytochrome P450-mediated 6-hydroxywarfarin metabolite formation measured after 10 mins by LC-UV analysis; type: ADME; outline: as §1
[4] = Drug metabolism in rat liver microsomes assessed as cytochrome P450-mediated 6-hydroxywarfarin metabolite formation by LC-UV analysis in presence of carbon monoxide-oxygen mixture at ratio of 80:20; type: ADME
Outline: (§2)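 Same NADPH-supported microsomal incubation (warfarin 3.0 × 10^-6 mol, 8.0 mg protein, 4.0 mL TES–MgCl2, pH 7.4). Flasks were sealed with a septum and equilibrated under the stated gas atmosphere for 15 min on ice, then incubated at 37 °C. Products quantified by LC.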

[5] = Drug metabolism in rat liver microsomes assessed as cytochrome P450-mediated 7-hydroxywarfarin metabolite formation measured after 10 mins by LC-UV analysis; type: ADME; outline: as §1
[6] = Drug metabolism in rat liver microsomes assessed as cytochrome P450-mediated 4-oxo-3-(3-oxo-1-phenylbut-1-enyl)-4H-chromen-2-olate metabolite formation at 3 umol measured under basic conditions by LC-UV analysis in presence of NADPH; type: ADME
Outline: (§3)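 Male Wistar rat liver microsomes, uninduced or phenobarbital-induced (100 mg/kg/day ip in saline for 3 days, harvested 24 h after the last dose). Per 4.0 mL of 0.01 M TES–0.002 M MgCl2, pH 7.4: (R)- or (S)-warfarin sodium 3.0 × 10^-6 mol, NADP 1.25 µmol, glucose 6-phosphate 62.1 µmol, 8.0 mg protein. Preincubated 1.0 min at 37 °C, started with yeast G6P dehydrogenase (5.0 units), stopped by filtration after 10 min. Products quantified by LC against external standards.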

[7] = Drug metabolism in phenobarbital-induced rat liver microsomes assessed as cytochrome P450-mediated 4-hydroxy-3-(3-oxo-1-phenyl-1-butenyl)-2H-1-benzopyran-2-one metabolite formation at 3 umol measured under acidic conditions by LC-UV analysis in presence of NADPH; type: ADME; outline: as §3
[8] = Drug metabolism in rat liver microsomes assessed as cytochrome P450-mediated 4'-hydroxywarfarin metabolite formation measured for 10 mins by LC-UV analysis; type: ADME; outline: as §1
[9] = Drug metabolism in rat liver microsomes assessed as cytochrome P450-mediated 4-hydroxy-3-(3-oxo-1-phenyl-1-butenyl)-2H-1-benzopyran-2-one metabolite formation by LC-UV analysis in presence of carbon monoxide-oxygen mixture at ratio of 80:20; type: ADME; outline: as §2
[10] = Drug metabolism in rat liver microsomes assessed as cytochrome P450-mediated 4'-hydroxywarfarin metabolite formation by LC-UV analysis in presence of carbon monoxide-oxygen mixture at ratio of 80:20; type: ADME; outline: as §2
[11] = Drug metabolism in rat liver microsomes assessed as cytochrome P450-mediated 4-hydroxy-3-(3-oxo-1-phenyl-1-butenyl)-2H-1-benzopyran-2-one metabolite formation by LC-UV analysis in presence of nitrogen; type: ADME; outline: as §2
[12] = Drug metabolism in rat liver microsomes assessed as cytochrome P450-mediated 4'-hydroxywarfarin metabolite formation measured after 10 mins by LC-UV analysis; type: ADME; outline: as §1
[13] = Drug metabolism in rat liver microsomes assessed as cytochrome P450-mediated 4-hydroxy-3-(3-oxo-1-phenyl-1-butenyl)-2H-1-benzopyran-2-one metabolite formation measured after 10 mins by LC-UV analysis; type: ADME; outline: as §1
[14] = Drug metabolism in rat liver microsomes assessed as cytochrome P450-mediated 7-hydroxywarfarin metabolite formation measured for 10 mins by LC-UV analysis; type: ADME; outline: as §1
[15] = Drug metabolism in rat liver microsomes assessed as cytochrome P450-mediated 6-hydroxywarfarin metabolite formation measured for 10 mins by LC-UV analysis; type: ADME; outline: as §1
[16] = Drug metabolism in rat liver microsomes assessed as cytochrome P450-mediated 7-hydroxywarfarin metabolite formation by LC-UV analysis in presence of carbon monoxide-oxygen mixture at ratio of 80:20; type: ADME; outline: as §2
[17] = Drug metabolism in phenobarbital-induced rat liver microsomes assessed as cytochrome P450-mediated 4-oxo-3-(3-oxo-1-phenylbut-1-enyl)-4H-chromen-2-olate metabolite formation at 3 umol measured under basic conditions by LC-UV analysis in presence of NADPH; type: ADME; outline: as §3
[18] = Drug metabolism in rat liver microsomes assessed as cytochrome P450-mediated 4-hydroxy-3-(3-oxo-1-phenyl-1-butenyl)-2H-1-benzopyran-2-one metabolite formation at 3 umol measured under acidic conditions by LC-UV analysis in presence of NADPH; type: ADME; outline: as §3
[19] = Activity at cytochrome P450 in rat liver microsomes treated with (S)-warfarin measured for 10 mins by LC-UV analysis; type: ADME
Outline: (§4)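 Male Wistar rat hepatic microsomes, 8.0 mg protein in 4.0 mL 0.01 M TES-0.002 M MgCl2, pH 7.4. Enantiopure warfarin sodium 1.0 mg (3.0 × 10^-6 mol) with an NADPH-generating system (NADP 1.25 μmol, glucose 6-phosphate 62.1 μmol). Preincubated 1.0 min at 37 °C, started with G6P dehydrogenase 5.0 units, stopped after 10 min by filtration. Metabolites separated and quantified by LC against external standards.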

[20] = Activity at cytochrome P450 in rat liver microsomes treated with (S)-warfarin measured after 10 mins by LC-UV analysis; type: ADME; outline: as §4
[21] = Activity at cytochrome P450 in rat liver microsomes treated with (R)-warfarin measured after 10 mins by LC-UV analysis; type: ADME; outline: as §4
[22] = Activity at cytochrome P450 in rat liver microsomes treated with (R)-warfarin measured for 10 mins by LC-UV analysis; type: ADME; outline: as §4

CC(=O)C[C@@H](c1ccccc1)c1c(O)c2ccccc2oc1=O
Drug metabolism [1]: metabolite_detected | Drug metabolism [2]: 0.19 nmol/min | Drug metabolism [3]: metabolite_detected | Drug metabolism [4]: metabolite_detected | Drug metabolism [5]: metabolite_detected | Drug metabolism [6]: metabolite_detected | Drug metabolism [7]: metabolite_detected | Drug metabolism [8]: metabolite_detected | Drug metabolism [9]: metabolite_detected | Drug metabolism [10]: metabolite_detected | Drug metabolism [11]: metabolite_notdetected | Drug metabolism [12]: metabolite_detected | Drug metabolism [13]: metabolite_notdetected | Drug metabolism [14]: metabolite_detected | Drug metabolism [15]: metabolite_detected | Drug metabolism [16]: metabolite_detected | Drug metabolism [17]: metabolite_detected | Drug metabolism [18]: metabolite_detected

CC(=O)CC(c1ccc(O)cc1)c1c(O)oc2ccccc2c1=O (configuration not stated)
Drug metabolism [19]: metabolite_detected | Drug metabolism [20]: metabolite_detected | Drug metabolism [21]: metabolite_detected | Drug metabolism [22]: metabolite_detected

— ChEMBL document CHEMBL3244411, “A new warfarin metabolite: structure and function” (J Med Chem, 1978)
